Test results reported in ChEMBL document CHEMBL1125395, “Development of high-affinity 5-HT3 receptor antagonists. 1. Initial structure-activity relationship of novel benzamides” (J Med Chem, 1992).

Tests used:
[1] = target: T1, Serotonin 3 (5-HT3) receptor (Rattus norvegicus, UniProt P35563+Q9JJ16); assay: Displacement of the 5-hydroxytryptamine 3 receptor ligand [3H]GR-65630 from rat brain cortical membranes.; assay type: cell membranes, Membrane
T1 sequence (P35563 whole entry): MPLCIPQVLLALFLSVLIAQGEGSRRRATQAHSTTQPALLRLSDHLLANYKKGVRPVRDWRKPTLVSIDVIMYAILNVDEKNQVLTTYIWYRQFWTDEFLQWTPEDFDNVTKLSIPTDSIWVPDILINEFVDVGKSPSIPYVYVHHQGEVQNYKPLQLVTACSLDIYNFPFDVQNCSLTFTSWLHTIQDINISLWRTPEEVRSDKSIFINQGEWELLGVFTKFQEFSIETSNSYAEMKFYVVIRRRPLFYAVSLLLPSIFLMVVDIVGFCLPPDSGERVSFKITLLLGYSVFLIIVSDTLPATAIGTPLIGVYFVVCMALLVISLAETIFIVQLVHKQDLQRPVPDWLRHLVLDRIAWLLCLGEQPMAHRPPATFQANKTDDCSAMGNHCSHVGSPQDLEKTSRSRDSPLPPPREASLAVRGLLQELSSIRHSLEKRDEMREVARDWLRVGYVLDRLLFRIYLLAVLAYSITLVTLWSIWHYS
T1 sequence (Q9JJ16 whole entry): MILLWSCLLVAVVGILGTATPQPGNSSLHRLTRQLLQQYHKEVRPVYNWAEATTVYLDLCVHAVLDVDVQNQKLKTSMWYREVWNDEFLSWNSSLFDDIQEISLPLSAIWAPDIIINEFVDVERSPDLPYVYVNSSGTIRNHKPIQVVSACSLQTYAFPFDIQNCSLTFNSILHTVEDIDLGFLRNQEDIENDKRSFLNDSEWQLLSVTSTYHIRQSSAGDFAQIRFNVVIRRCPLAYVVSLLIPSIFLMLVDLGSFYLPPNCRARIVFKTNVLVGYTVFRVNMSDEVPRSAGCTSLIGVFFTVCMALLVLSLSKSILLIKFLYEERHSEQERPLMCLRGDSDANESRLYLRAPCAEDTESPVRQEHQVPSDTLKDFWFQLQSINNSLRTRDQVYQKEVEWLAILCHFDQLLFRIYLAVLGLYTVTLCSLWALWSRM
Outline: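 Entorhinal cortex from frozen rat brains homogenized, spun 40000g 10 min in HEPES buffer (25 mM HEPES, CaCl2 5 mM, pH 7.4). Filtration, Tris pH 7.7 washes, scintillation counting. Four-six concentrations in triplicate; Ki via Cheng-Prusoff.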

Mustela putorius furo [2] = assay: Antiemetic activity (intravenous administration) against cisplatin-induced emesis in ferret, as the dose required to reduce emetic episodes to 50% of control value; assay type: functional
Outline: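 Castrated male Fitch ferrets (1-2 kg, nonfasted), jugular catheter implanted ≥48 h prior. Compound in 0.9% saline iv (2 mL/kg) 30 min before and 45 min after cisplatin 3 mg/kg iv. Emetic episodes counted for 4 h post-cisplatin, % inhibition vs vehicle controls run in tandem; dose halving episodes from 4-10 animals/dose, ≥3 doses, 95% confidence limits.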

Mustela putorius furo [3] = assay: Antiemetic activity (intravenous administration) against cisplatin-induced emesis in ferret, as the dose required to increase latency to first emetic bout by 100%; assay type: functional
Outline: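 Nonfasted castrated male Fitch ferrets (1-2 kg) with jugular vein catheter implanted under pentobarbital ≥48 h earlier. Drug in 0.9% saline, 2 mL/kg iv, 30 min before and 45 min after cisplatin (3 mg/kg iv). Emetic latency recorded over 4 h; % increase vs tandem vehicle; dose raising mean latency 100%. 3-12 ferrets/dose, ≥3 doses, 95% confidence limits.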

Mustela putorius furo [4] = assay: Antiemetic activity (oral administration) against cisplatin-induced emesis in ferret, as the dose required to increase latency to first emetic bout by 50%; assay type: functional
Outline: (§1)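 Nonfasted castrated male Fitch ferrets (1-2 kg), each used once. Drug dissolved/suspended in 0.5% methylcellulose in gelatin capsule, given po 60 min before cisplatin 3 mg/kg iv (via jugular catheter). Vehicle controls in tandem. Observed 4 h; emetic episodes and latency to first bout recorded. ED50 from 3-12 animals per dose, at least 3 doses, with 95% confidence limits.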

Mustela putorius furo [5] = assay: Antiemetic activity (oral administration) against cisplatin-induced emesis in ferret, as the dose required to reduce emetic episodes to 50% of control value; assay type: functional; outline: as §1

SMILES	Ki [1]	ED50 (Mustela putorius furo [2])	ED100 (Mustela putorius furo [3])	ED50 (Mustela putorius furo [4])	ED50 (Mustela putorius furo [5])
CC1(C)CCCc2cc(Cl)cc(C(=O)NC3CN4CCC3CC4)c2O1 (stereo unspecified)	15.6 nM	–	–	–	–
O=C(NC1CN2CCC1CC2)c1cccc2c1OCCCC2 (stereo unspecified)	13.8 nM	–	–	–	–
O=C(NC1CN2CCC1CC2)c1cc(Cl)cc2c1OCCCCC2 (stereo unspecified)	4.7 nM	–	–	–	–
COc1ccc(Cl)cc1C(=O)NC1CN2CCC1CC2 (stereo unspecified)	46.8 nM	–	–	–	–
O=C(NC1CN2CCC1CC2)c1cc(Cl)cc2c1OC1(CCCCC1)C2 (stereo unspecified)	1.07 nM	0.002 mg/kg	0.006 mg/kg	–	–
O=C(NC1CCN2CCCC1C2)c1cc(Cl)cc2c1OCCCC2 (stereo unspecified)	63 nM	–	–	–	–
O=C(N[C@H]1CN2CCC1CC2)c1cc(Cl)cc2c1OC1(CCCCC1)C2	0.89 nM	0.099 mg/kg	0.055 mg/kg	–	–
O=C(N[C@@H]1CN2CCC1CC2)c1cc(Cl)cc2c1OC1(CCCCC1)C2	0.19 nM	0.009 mg/kg	0.005 mg/kg	0.004 mg/kg	0.009 mg/kg
Nc1c(Cl)cc2c(c1C(=O)NC1CN3CCC1CC3)OCCCC2 (stereo unspecified)	> 100 nM	–	–	–	–
COc1c(C(=O)NC2CN3CCC2CC3)cc(Cl)cc1C1CCCCC1 (stereo unspecified)	6.09 nM	–	–	–	–
CCC(C)Oc1c(C(=O)NC2CN3CCC2CC3)cc(Cl)cc1C1CCCCC1 (stereo unspecified)	> 30 nM	–	–	–	–
O=C(NC1CN2CCC1CC2)c1cc(Cl)cc2c1OCCCC2 (stereo unspecified)	1.22 nM	–	–	–	–
O=C(NC1CN2CCC1CC2)c1cc(Br)cc2c1OCCCC2 (stereo unspecified)	2.16 nM	–	–	–	–
CN1CC2CCC1CC(OC(=O)c1c[nH]c3ccccc13)C2 (stereo unspecified)	1.66 nM	–	–	–	–
CN1C2CCCC1CC(NC(=O)c1nn(C)c3ccccc13)C2 (stereo unspecified) [GRANISETRON]	–	0.226 mg/kg	0.082 mg/kg	0.117 mg/kg	0.119 mg/kg
CCN(CC)CCNC(=O)c1cc(Cl)c(N)cc1OC [METOCLOPRAMIDE]	995 nM	1.45 mg/kg	2.1 mg/kg	> 5 mg/kg	6.17 mg/kg
Cc1nccn1CC1CCc2c(c3ccccc3n2C)C1=O (stereo unspecified) [ONDANSETRON]	–	0.008 mg/kg	0.015 mg/kg	0.031 mg/kg	0.28 mg/kg
COc1cc(N)c(Cl)cc1C(=O)NC1CN2CCC1CC2 (stereo unspecified) [ZACOPRIDE]	1.5 nM	–	–	–	–
